From ChEMBL document CHEMBL5036358, “The Flavonoid Baicalein Negatively Regulates Progesterone Target Genes in the Uterus in Vivo” (J Nat Prod, 2022)
The source made the active and inactive calls. No cut-off for these calls is given here.

What was measured:
[1] = Toxicity in CD-1 mouse assessed as effect on glucose level at 25 mg/kg, ip for 7 days (Rvb=231.6 mg/dL); format: organism-based; settings: in vivo, 168 h, time 7 day
[2] = Antiproliferative activity against CD-1 mouse uterine epithelial cell at 25 mg/kg, ip for 7 days by immunohistochemistry method; format: functional; settings: time 7 day
Outline: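 Ovariectomized CD-1 mice (n=5/group) received ip 10% DMSO vehicle, 1 mg/kg P4, 25 mg/kg compound, or P4 plus compound daily for 7 days. Formalin-fixed, paraffin 5 μm uterine sections underwent citrate antigen retrieval (100 °C, 30 min), then PCNA IHC (1:200, overnight 4 °C), ABC/DAB and hematoxylin counterstain. Read-out was the percentage of PCNA-positive luminal epithelial cells.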

Mus musculus [3] = test: Effect on P4 induced GR expression in CD-1 mouse uterine luminal epithelium at 25 mg/kg, ip for 7 days by immunohistochemical analysis; format: functional, organism-based; settings: Uterine lumen, time 7.0 day
Outline: (§1)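 Ovariectomized CD-1 mice (n=5/group) were dosed ip for 7 days with 10% DMSO, 1 mg/kg P4, 25 mg/kg compound, 1 mg/kg P4 plus 25 mg/kg compound, or 1 mg/kg P4 plus 10 mg/kg RU486. Uterine sections (5 μm) were processed with citrate retrieval and overnight 4 °C primary antibodies: GR 1:100; PR, HAND2 and ZBTB16 1:200. Staining used biotinylated secondary, ABC and DAB, and was assessed qualitatively.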

[4] = Toxicity in CD-1 mouse assessed as effect on liver weight at 25 mg/kg, ip for 7 days (Rvb= 1.3 g); format: organism-based; settings: in vivo, 168 h, time 7 day
Mus musculus [5] = test: Inhibition of ZBTB16 expression in CD-1 mouse uterus at 25 mg/kg, ip for 7 days by Immunohistochemical staining method; format: functional, organism-based; settings: time 7.0 day; outline: as §1
Mus musculus [6] = test: Upregulation of P4 induced HAND2 expression in CD-1 mouse uterus at 25 mg/kg, ip for 7 days by immunohistochemical staining method; format: functional, organism-based; settings: time 7.0 day, in the assay text read “Downregulation” for “Upregulation”; outline: as §1
[7] = Toxicity in P4 induced CD-1 mouse assessed as effect on liver weight at 25 mg/kg, ip for 7 days (Rvb= 1.3 g); format: organism-based; settings: in vivo, 168 h, time 7 day
Mus musculus [8] = test: Effect on PR protein level in CD-1 mouse uterus at 25 mg/kg, ip for 7 days by immunohistochemical staining method; format: functional, organism-based; settings: time 7.0 day; outline: as §1
[9] = Toxicity in CD-1 mouse assessed as effect on body weight at 25 mg/kg, ip for 7 days (Rvb= 30g); format: organism-based; settings: in vivo, 168 h, time 7 day
Mus musculus [10] = test: Inhibition of PR induced ZBTB16 expression in CD-1 mouse uterus at 25 mg/kg,ip for 7 days by Immunohistochemical staining method; format: functional, organism-based; settings: time 7.0 day; outline: as §1
[11] = Toxicity in P4 induced CD-1 mouse assessed as effect on uterus weight at 25 mg/kg,ip for 7 days (Rvb= 0.033g); format: organism-based; settings: in vivo, 168 h, time 7 day
[12] = Toxicity in CD-1 mouse assessed as effect on MG weight at 25 mg/kg, ip for 7 days (Rvb= 0.22g); format: organism-based; settings: in vivo, 168 h, time 7 day
Progesterone receptor = molecular target: T1, Progesterone receptor (Homo sapiens, UniProt P06401); test: Competitive inhibition of progesterone receptor (unknown origin) by fluorescence polarization based competition assay
T1 sequence (P06401 whole entry): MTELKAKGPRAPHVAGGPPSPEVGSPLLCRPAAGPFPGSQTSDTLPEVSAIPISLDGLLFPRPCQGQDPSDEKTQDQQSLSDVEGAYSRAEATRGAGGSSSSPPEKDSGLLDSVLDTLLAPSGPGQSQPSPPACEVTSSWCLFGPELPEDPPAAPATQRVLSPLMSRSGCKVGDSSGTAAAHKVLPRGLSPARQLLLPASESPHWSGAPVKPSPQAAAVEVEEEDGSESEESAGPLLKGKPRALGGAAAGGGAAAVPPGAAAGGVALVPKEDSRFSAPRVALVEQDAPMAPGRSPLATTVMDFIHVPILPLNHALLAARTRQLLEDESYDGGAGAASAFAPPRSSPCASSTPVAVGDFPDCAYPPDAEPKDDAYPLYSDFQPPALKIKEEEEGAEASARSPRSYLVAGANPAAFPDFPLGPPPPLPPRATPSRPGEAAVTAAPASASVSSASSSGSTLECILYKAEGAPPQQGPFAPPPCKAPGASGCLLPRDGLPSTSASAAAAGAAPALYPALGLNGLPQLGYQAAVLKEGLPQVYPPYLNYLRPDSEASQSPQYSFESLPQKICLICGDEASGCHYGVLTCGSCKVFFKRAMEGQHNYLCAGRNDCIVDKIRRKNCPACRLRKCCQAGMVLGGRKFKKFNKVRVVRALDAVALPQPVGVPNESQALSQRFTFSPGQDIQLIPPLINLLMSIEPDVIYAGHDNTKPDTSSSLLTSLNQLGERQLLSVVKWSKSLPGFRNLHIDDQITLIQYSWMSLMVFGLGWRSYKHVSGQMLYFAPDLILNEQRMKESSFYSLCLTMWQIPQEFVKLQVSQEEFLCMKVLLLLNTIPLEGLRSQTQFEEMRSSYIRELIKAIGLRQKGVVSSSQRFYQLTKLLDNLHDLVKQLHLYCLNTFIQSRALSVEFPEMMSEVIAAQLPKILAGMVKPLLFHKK

[13] = Toxicity in P4 induced CD-1 mouse assessed as effect on glucose level at 25 mg/kg, ip for 7 days (Rvb=231.6 mg/dL); format: organism-based; settings: in vivo, 168 h, time 7 day
Mus musculus [14] = test: Effect on GR expression in CD-1 mouse uterine luminal epithelium at 25 mg/kg, ip for 7 days by immunohistochemical analysis; format: functional, organism-based; settings: Uterine lumen, time 7.0 day; outline: as §1
Mus musculus [15] = test: Upregulation of HAND2 expression in CD-1 mouse uterus at 25 mg/kg, ip for 7 days by immunohistochemical staining method; settings: time 7.0 day
Mus musculus [16] = test: Effect on P4 induced GR expression in CD-1 mouse uterine stroma at 25 mg/kg, ip for 7 days by immunohistochemical analysis; format: functional, organism-based; settings: time 7.0 day; outline: as §1
[17] = Toxicity in P4 induced CD-1 mouse assessed as effect on MG weight at 25 mg/kg, ip for 7 days (Rvb= 0.22g); format: organism-based; settings: in vivo, 168 h, time 7 day
[18] = Toxicity in CD-1 mouse assessed as effect on uterus weight at 25 mg/kg,ip for 7 days (Rvb= 0.033g); format: organism-based; settings: in vivo, 168 h, time 7 day
[19] = Toxicity in P4 induced CD-1 mouse assessed as effect on body weight at 25 mg/kg, ip for 7 days (Rvb= 30g); format: organism-based; settings: in vivo, 168 h, time 7 day
Mus musculus [20] = test: Effect on GR expression in CD-1 mouse uterine stroma at 25 mg/kg, ip for 7 days by immunohistochemical analysis; format: functional, organism-based; settings: time 7.0 day; outline: as §1
Glucocorticoid receptor = molecular target: T2, Glucocorticoid receptor (Homo sapiens, UniProt P04150); test: Competitive inhibition of glucocorticoid receptor (unknown origin) by fluorescence polarization based competition assay
T2 sequence (P04150 whole entry): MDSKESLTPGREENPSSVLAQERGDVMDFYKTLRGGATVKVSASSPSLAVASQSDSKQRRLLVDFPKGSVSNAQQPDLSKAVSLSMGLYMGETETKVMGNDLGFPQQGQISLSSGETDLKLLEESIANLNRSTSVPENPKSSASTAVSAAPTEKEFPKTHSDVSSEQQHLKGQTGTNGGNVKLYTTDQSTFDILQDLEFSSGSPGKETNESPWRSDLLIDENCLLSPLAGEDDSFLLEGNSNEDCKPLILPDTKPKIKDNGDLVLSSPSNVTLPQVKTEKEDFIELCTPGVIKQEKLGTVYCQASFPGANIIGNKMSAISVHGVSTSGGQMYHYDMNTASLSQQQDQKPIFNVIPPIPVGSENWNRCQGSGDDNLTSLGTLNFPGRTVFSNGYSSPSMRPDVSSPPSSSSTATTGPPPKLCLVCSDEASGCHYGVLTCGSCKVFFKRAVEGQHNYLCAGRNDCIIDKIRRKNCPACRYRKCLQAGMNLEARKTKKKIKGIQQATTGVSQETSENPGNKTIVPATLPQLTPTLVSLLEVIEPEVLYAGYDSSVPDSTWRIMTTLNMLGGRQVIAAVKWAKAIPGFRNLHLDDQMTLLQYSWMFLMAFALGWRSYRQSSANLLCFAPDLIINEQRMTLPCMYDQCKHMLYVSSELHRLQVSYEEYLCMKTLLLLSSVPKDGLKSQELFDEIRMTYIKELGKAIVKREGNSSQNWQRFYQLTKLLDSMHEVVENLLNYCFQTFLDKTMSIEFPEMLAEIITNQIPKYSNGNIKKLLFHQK

Mus musculus [21] = test: Effect on P4 induced PR protein level in CD-1 mouse uterus at 25 mg/kg, ip for 7 days by immunohistochemical staining method; format: functional, organism-based; settings: time 7.0 day; outline: as §1
[22] = Toxicity in P4 induced CD-1 mouse assessed as effect on glucose level at 10 mg/kg, ip for 7 days (Rvb=231.6 mg/dL); format: organism-based; settings: in vivo, 168 h, time 7 day
[23] = Toxicity in P4 induced CD-1 mouse assessed as effect on liver weight at 10 mg/kg, ip for 7 days (Rvb= 1.3 g); format: organism-based; settings: in vivo, 168 h, time 7 day
[24] = Toxicity in P4 induced CD-1 mouse assessed as effect on MG weight at 10 mg/kg, ip for 7 days (Rvb= 0.22g); format: organism-based; settings: in vivo, 168 h, time 7 day
Mus musculus [25] = test: Effect on P4 induced PR protein level in CD-1 mouse uterus at 10 mg/kg, ip for 7 days by immunohistochemical staining method; format: functional, organism-based; settings: time 7.0 day
Mus musculus [26] = test: Effect on P4 induced GR expression in CD-1 mouse uterine luminal epithelium at 10 mg/kg, ip for 7 days by immunohistochemical analysis; format: functional, organism-based; settings: Uterine lumen, time 7.0 day; outline: as §1
Mus musculus [27] = test: Effect on P4 induced GR expression in CD-1 mouse uterine stroma at 10 mg/kg, ip for 7 days by immunohistochemical analysis; format: functional, organism-based; settings: time 7.0 day; outline: as §1
[28] = Toxicity in P4 induced CD-1 mouse assessed as effect on body weight at 10 mg/kg, ip for 7 days (Rvb= 30g); format: organism-based; settings: in vivo, 168 h, time 7 day
Mus musculus [29] = test: Upregulation of P4 induced HAND2 expression in CD-1 mouse uterus at 10 mg/kg, ip for 7 days by immunohistochemical staining method; format: functional, organism-based; settings: time 7.0 day
[30] = Toxicity in P4 induced CD-1 mouse assessed as effect on uterus weight at 10 mg/kg,ip for 7 days (Rvb= 0.033g); format: organism-based; settings: in vivo, 168 h, time 7 day
[31] = Antiproliferative activity against CD-1 mouse uterine epithelial cell at 1 mg/kg, ip for 7 days by immunohistochemistry method; format: functional; settings: time 7 day
Outline: (§2)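 Ovariectomized CD-1 mice, 5 per group, dosed IP daily for 7 days: 10% DMSO vehicle, progesterone 1 mg/kg, baicalein 25 mg/kg, P4 1 mg/kg + baicalein 25 mg/kg, or P4 1 mg/kg + RU486 10 mg/kg. One uterine horn formalin-fixed, paraffin-embedded, cut at 5 μm. IHC: citrate antigen retrieval at 100 °C, primary antibody overnight at 4 °C, ABC/DAB, hematoxylin counterstain. For PCNA, the percentage of proliferating luminal epithelial cells was counted.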

Mus musculus [32] = test: Inhibition of ZBTB16 expression in CD-1 mouse uterus at 1 mg/kg, ip for 7 days by Immunohistochemical staining method; format: functional, organism-based; settings: time 7.0 day; outline: as §2
Mus musculus [33] = test: Effect on PR protein level in CD-1 mouse uterus at 1 mg/kg, ip for 7 days by immunohistochemical; format: functional, organism-based; settings: time 7.0 day; outline: as §2
Mus musculus [34] = test: Effect on GR expression in CD-1 mouse uterine stromal at 1 mg/kg, ip for 7 days by immunohistochemical staining analysis; format: functional, organism-based; settings: Stroma, time 7.0 day; outline: as §2

With `O=c1cc(-c2ccccc2)oc2cc(O)c(O)c(O)c12` [BAICALEIN] the Activity [1] was 196.2 mg/dL, the Activity [2] was 47% and the Activity (Mus musculus [3]) was “Active”. The Activity [4] was 1.4 g, the inhibition (Mus musculus [5]) was “inactive” and the Activity (Mus musculus [6]) was “Active”. For the same molecule, the Activity [7] was 1.2 g, the Activity (Mus musculus [8]) was “inactive” and the Activity [9] was 30 g. For the same molecule, the inhibition (Mus musculus [10]) was “Active”, the Activity [11] was 0.024 g and the Activity [12] was 0.26 g. The IC50 (Progesterone receptor) was 15 µM, the Activity [13] was 179.8 mg/dL and the Activity (Mus musculus [14]) was “inactive”. The Activity (Mus musculus [15]) was “inactive”, the Activity (Mus musculus [16]) was “Active” and the Activity [17] was 0.23 g. The Activity [18] was 0.026 g, the Activity [19] was 30 g and the Activity (Mus musculus [20]) was “inactive”. The IC50 (Glucocorticoid receptor) was 19 µM and the Activity (Mus musculus [21]) was “inactive”.

Work on `CC#C[C@]1(O)CC[C@H]2[C@@H]3CCC4=CC(=O)CCC4=C3[C@@H](c3ccc(N(C)C)cc3)C[C@@]21C` [MIFEPRISTONE] yielded an Activity [22] of 198.2 mg/dL, an Activity [23] of 1.2 g and an Activity [24] of 0.17 g. The Activity (Mus musculus [25]) was “inactive”, the Activity (Mus musculus [26]) was “Active” and the Activity (Mus musculus [27]) was “Active”. The Activity [28] was 29 g, the Activity (Mus musculus [29]) was “inactive” and the Activity [30] was 0.021 g.

Work on `CC(=O)[C@H]1CC[C@H]2[C@@H]3CCC4=CC(=O)CC[C@]4(C)[C@H]3CC[C@]12C` [PROGESTERONE] yielded an Activity [1] of 209.4 mg/dL, an Activity [4] of 1.4 g and an Activity [31] of 7%. The Activity [9] was 30 g, the Activity [12] was 0.24 g and the inhibition (Mus musculus [32]) was “inactive”. The Activity (Mus musculus [33]) was “inactive”, the Activity [18] was 0.021 g and the Activity (Mus musculus [34]) was “Active”.
